LEDGF integ inh – blocks HIV-1 LEDGF/p75-dependent DNA integration. 0.64% of 370,000 active. inhibition, % at 3.7 µM. TR-FRET IN-LEDGF/p75 DNA integration, Eu/Cy5;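 active = inhibition above the screen-wide mean plus 3 SD, cut at about 13% in these data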;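 note: signal is the Cy5 over europium emission ratio at 671 and 618 nm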
ABHD5 PLIN5 PPI – blocks binding of human ABHD5 to perilipin-5 | AID 602281 | 0.78% of 360,000 active | Split G. princeps luciferase complementation, luminescence, 4 h | inhibition, % at 4 µM;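 active = inhibition above the mean inhibition across every tested compound plus 3 SD, cut at about 22% in these data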
UHRF1 MBD2 ctr – human UHRF1 methylated DNA binding inhibitors. Q96T88. UHRF1 binding to methylated oligo, TR-FRET. inhibition, % at 4.4 µM. 0.75% of 370,000 active. AID 687016; in the data active = inhibition above about 21%;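 note: UHRF1 SRA domain binding a hemimethylated CpG hairpin DNA probe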
RBBP9 inh – blocks human serine hydrolase RBBP9 | O75884 | recombinant RBBP9, FP-Rh probe fluorescence polarization | inhibition, % at 7.94 µM | 0.2% of 220,000 active | AID 1515;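 active = inhibition above the campaign mean of all tested compounds plus 3 SD, cut at about 14% in these data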
Target sequence (O75884 whole entry, looked up): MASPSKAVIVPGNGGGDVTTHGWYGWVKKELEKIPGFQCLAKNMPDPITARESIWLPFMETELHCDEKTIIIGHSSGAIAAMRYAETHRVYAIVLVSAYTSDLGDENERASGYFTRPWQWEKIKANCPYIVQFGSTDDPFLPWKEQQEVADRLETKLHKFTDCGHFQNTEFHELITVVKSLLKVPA
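System: RBBP9 protein / Quantity: 2.5 µM RBBP9 dispensing solution, before mixing / Also added: Serine-hydrolase probe FP-Rh, 375 nM pre-mixing / Dosing: 7.94 µM single dose, 0.794% DMSO / Timing: enzyme-compound preincubation 30 min, then probe labeling 45 min, 25 °C / Signal: FP readout at 525/598 nm / Controls: DMSO-treated enzyme wells and wells lacking RBBP9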
MBD2 DNA inh – MBD2-methylated oligo binding inhibition; Q9UBB5; TR-FRET, MBD2 binding to methylated oligonucleotide; inhibition, % at 4.4 µM; 0.31% of 370,000 active; in the data active = inhibition above about 13%
PRMT1 FP inh – inhibitors of human PRMT1 | Q99873 | recombinant PRMT1, activity-based probe fluorescence polarization | inhibition, % at 2.79 µM | 1.3% of 370,000 active;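 active = inhibition above about 21% made by adding two undisclosed values, limit read from the data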
Target sequence (Q99873 whole entry, looked up): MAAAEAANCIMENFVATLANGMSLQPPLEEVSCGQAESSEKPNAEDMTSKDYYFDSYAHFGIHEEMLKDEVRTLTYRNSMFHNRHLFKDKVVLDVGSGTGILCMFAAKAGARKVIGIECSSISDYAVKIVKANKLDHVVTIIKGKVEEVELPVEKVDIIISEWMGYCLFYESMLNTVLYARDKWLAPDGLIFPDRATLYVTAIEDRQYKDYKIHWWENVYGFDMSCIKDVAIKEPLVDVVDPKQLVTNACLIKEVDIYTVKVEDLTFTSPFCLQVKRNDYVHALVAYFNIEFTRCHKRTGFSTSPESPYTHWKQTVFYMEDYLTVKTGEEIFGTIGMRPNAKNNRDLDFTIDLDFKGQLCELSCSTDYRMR
Of the large screens only hits and unclear results are named; the others gave an inactive call. A selection: hits, their analogues and other compounds. The true share with any hit is near 3.1%.

CCOc1ccccc1N(CC(=O)NC1CCCCC1)C(=O)c1nsc(Cl)c1Cl	UHRF1 MBD2 ctr 22
Cc1ccccc1CN1[C@@H](C)[C@H](c2ccccc2)Oc2cccc(NCCc3ccccc3)c2S1(=O)=O	UHRF1 MBD2 ctr 21 (no result: ABHD5 PLIN5 PPI, RBBP9 inh)
Cc1nn(CC(=O)Nc2ccc(Cl)cc2Cl)c(=O)c2ccccc12	none (no result: RBBP9 inh)
COC(=O)c1ccc2nc(-c3ccccc3)c(Cc3ccsc3)n2c1	UHRF1 MBD2 ctr 22.2 (no result: RBBP9 inh)
CC1=C(C(=O)N2CCOCC2)CC(CC(=O)NC2CC2)C(=O)N1Cc1ccccc1 (configuration not stated)	none (no result: RBBP9 inh)
Cc1ccc(S(=O)(=O)N2CCCCC2)c2nsnc12	UHRF1 MBD2 ctr 24.1 (no result: RBBP9 inh)
FC(F)(F)c1cccc(N2CCN(C(=S)Nc3nccc4ccccc34)CC2)c1	none (no result: ABHD5 PLIN5 PPI, RBBP9 inh)
CCOc1ccc(N2C(=O)CC(Sc3ccccc3C(=O)O)C2=O)c([N+](=O)[O-])c1 (configuration not stated)	PRMT1 FP inh 68
CC1=C[C@]2(C[N+](Cc3ccccc3)=C(N)N2)n2c(=O)n(-c3ccccc3)c(=O)n2C1	none (no result: ABHD5 PLIN5 PPI, RBBP9 inh)
CCOC(=O)c1ccc(-c2ccc3ncnc(NCc4csc(C)n4)c3c2)o1	none (no result: RBBP9 inh)
Clc1ccc(-c2ccc(-c3nn4c(-c5ccco5)nnc4s3)o2)cc1	none
CC(C)CC(=O)/C(=C\c1ccc(Cl)cc1Cl)n1cncn1	ABHD5 PLIN5 PPI 95.3 (no result: LEDGF integ inh, UHRF1 MBD2 ctr, MBD2 DNA inh, PRMT1 FP inh)
Cc1ccc2nc(-c3ccc(F)cc3)c(Cc3ccccc3C(F)(F)F)n2c1	UHRF1 MBD2 ctr 21.8 (no result: RBBP9 inh)
O=C(CNC(=O)c1ccc(Br)cc1)NCC(=O)OCC(=O)c1ccc([N+](=O)[O-])cc1	PRMT1 FP inh 23
Cc1cccc(Sc2ccc([N+](=O)[O-])cc2[N+](=O)[O-])n1	UHRF1 MBD2 ctr 28
Fc1ccccc1-c1n[nH]c(=S)n1/N=C/c1c[nH]c2ccccc12	PRMT1 FP inh 24
CCn1c2ccccc2c2cc(NC(=O)COC(=O)c3ccc(F)cc3Cl)ccc21	none (no result: ABHD5 PLIN5 PPI, RBBP9 inh)
O=c1c2ccccc2sn1-c1cc(S(=O)(=O)N2CCOCC2)ccc1N1CCOCC1	ABHD5 PLIN5 PPI 97, RBBP9 inh 45, PRMT1 FP inh 88
CC[C@@H](CCCCCCCn1ccc2ccccc21)CCC(=O)N(c1ccccc1)c1ccccc1	none (no result: ABHD5 PLIN5 PPI, RBBP9 inh)
C=CCn1c(SCC(=O)O)nnc1-c1ccco1	none (no result: ABHD5 PLIN5 PPI, RBBP9 inh)
O=C(Nc1ccccc1SC(=O)c1ccccc1)c1ccccc1	PRMT1 FP inh 93.5 (no result: RBBP9 inh)
CCc1ccc(NC(=O)CN(c2ccc3c(c2)OCO3)S(=O)(=O)c2c(C)noc2C)cc1	UHRF1 MBD2 ctr 32.6
Clc1cccc(Cc2c(C3CCCCC3)nc3c4ccccc4ccn23)c1	UHRF1 MBD2 ctr 24 (no result: RBBP9 inh)
O=S(=O)(Nc1ccc(-c2ccc3nncn3n2)cc1)c1cccc(F)c1	UHRF1 MBD2 ctr 24 (no result: RBBP9 inh)
Cc1cc(NC(=O)CSCC(=O)Nc2cc(Cl)ccc2N2CCN(C)CC2)no1	UHRF1 MBD2 ctr 27.7 (no result: RBBP9 inh)
COc1ccccc1/C=C1\SC(=O)N(CC(=O)NCCCn2ccnc2)C1=O	none (no result: RBBP9 inh)
CC1(C)CC(=O)C(CSC(=O)c2ccccc2)C(=O)C1	PRMT1 FP inh 24.1 (no result: RBBP9 inh)
Cc1cccc(N=Cc2cc3c(cc2[N+](=O)[O-])OCO3)c1	LEDGF integ inh 14
O=S1(=O)c2ccc(N3CCC[C@H]3CO)cc2OCCCN1C1CC1	none (no result: ABHD5 PLIN5 PPI, RBBP9 inh)
O=C(O)C1Nc2c(O)cc(Cl)c([N+](=O)[O-])c2C2C=CCC12 (configuration not stated)	LEDGF integ inh 72, UHRF1 MBD2 ctr 93, MBD2 DNA inh 63, PRMT1 FP inh 36
CCOC(=O)Cc1nc(N2CCN(C(=O)C3CCCO3)CC2)c2c(C)c(C(=O)OCC)sc2n1 (configuration not stated)	none (no result: ABHD5 PLIN5 PPI, RBBP9 inh)
Cc1ccc(CSc2nc3c(c(=O)[nH]2)CCC3)cc1	UHRF1 MBD2 ctr 57.7
CCN(CC)S(=O)(=O)c1cccc(NC(=O)COC(=O)C2COc3ccccc3O2)c1 (configuration not stated)	UHRF1 MBD2 ctr 24
O=C(COC(=O)/C=C/c1ccc(Br)o1)Nc1ccc2[nH]c(=O)[nH]c2c1	none (no result: RBBP9 inh)
COc1ccc(CCNS(=O)(=O)c2cc3c4c(c2)CC(=O)N4CCC3)cc1	UHRF1 MBD2 ctr 26 (no result: RBBP9 inh)
O=C(c1ccc(F)cc1Cl)N1CCCC(c2nc(-c3cccs3)no2)C1 (configuration not stated)	none (no result: ABHD5 PLIN5 PPI, RBBP9 inh)
COC(=O)[C@H]1C[C@@]2(O)CN(S(=O)(=O)c3ccc(C)cc3)C[C@@]2(OC(=O)NC2CCCC2)C[C@H]1C(=O)OC	UHRF1 MBD2 ctr 23.7 (no result: RBBP9 inh)
COC(=O)c1c(C)[nH]c(C(=O)COC(=O)Cn2cc(C(F)(F)F)ccc2=O)c1C	UHRF1 MBD2 ctr 82 (no result: RBBP9 inh)
CC(C)c1csc(CN2CCC(CO)(Cc3cccc(F)c3)CC2)n1	UHRF1 MBD2 ctr 59
O=C(/C(=C(\[O-])c1ccccc1)[n+]1ccc2ccccc2c1)c1ccccc1	none
COC(=O)[C@]12C[C@H](CC(=O)NCCc3ccccc3OC)C(=O)N(Cc3ccc(Cl)cc3Cl)C1=C[C@H](COCc1ccccc1)O[C@@H]2C	none (no result: ABHD5 PLIN5 PPI, RBBP9 inh)
Cc1cc(C)c(S(=O)(=O)NCCSCc2ccco2)c(C)c1	PRMT1 FP inh 24 (no result: RBBP9 inh)
CC1CCN(c2ccc(C(=O)O)cc2NS(=O)(=O)c2ccc(C(C)(C)C)cc2)CC1	none (no result: ABHD5 PLIN5 PPI, RBBP9 inh)
COC1=C(Br)C(=O)c2nc(C)ccc2C1=O	LEDGF integ inh 65, UHRF1 MBD2 ctr 39, PRMT1 FP inh 28 (no result: RBBP9 inh)
COC(=O)[C@]12C[C@H](CC(=O)NCCC(C)C)C(=O)N(CCC3=CCCCC3)C1=C[C@H](C1CCCC1)O[C@@H]2C	none (no result: ABHD5 PLIN5 PPI, RBBP9 inh)
Cc1cc(C)nc(NCC(O)CNc2ccccc2Cl)n1 (configuration not stated)	UHRF1 MBD2 ctr 23
COc1ccc(C)c2sc(N3CCCC3)nc12	UHRF1 MBD2 ctr 25
N=C1C(c2nc3ccccc3s2)=C(O)CN1NC(=O)c1ccco1	UHRF1 MBD2 ctr 39.4
CCCCOc1ccc(C(=O)NC2CCCCN(C(C)C)C2=O)cc1 (configuration not stated)	none (no result: ABHD5 PLIN5 PPI, RBBP9 inh)
Cc1ccc2[nH]c3c(c2c1)CN(C(=O)CN(C)CC1OCCO1)CC3	PRMT1 FP inh 22
COc1ccc(C(=O)/C=C2\Sc3ccccc3N2C)cc1	none
CSc1ccccc1C(=O)Nc1c(C)cccc1C	none
CCOc1ccc(N(CC(=O)Nc2c(C)n(C)n(-c3ccccc3)c2=O)S(=O)(=O)c2ccc3c(c2)N(C(=O)C2CCC2)CC3)cc1	none (no result: ABHD5 PLIN5 PPI, RBBP9 inh)
COc1ccc(-n2c(SCC(=O)Nc3ccccc3-c3ccccc3)nnc2-c2ccccn2)cc1	none (no result: ABHD5 PLIN5 PPI, RBBP9 inh)
O=C(NC1CC1)c1sc2cc(Cl)ccc2c1Cl	none (no result: RBBP9 inh)
CC(=O)c1cc(C#N)c(N2CCOCC2)nc1C	UHRF1 MBD2 ctr 34
O=C(NCCc1c[nH]c2ccccc12)OCc1cn(-c2ccc(F)cc2F)nn1	none (no result: ABHD5 PLIN5 PPI, RBBP9 inh)

Screening data (PubChem BioAssay)
